Assay [1] in a line: Displacement of [3H]-N-methylspiperone from dopamine D2 like receptor in pig striatal homogenates after 30 mins by scintillation counting. The format is tissue-based, Sus scrofa. In general terms: Displacement assays read how much labelled ligand stays bound in the presence of the test substance.
Assay [2] is described as follows: Displacement of [3H]-SCH-23390 from dopamine D1 like receptor in pig striatal homogenates after 30 mins by scintillation counting. The format is tissue-based, Sus scrofa.
The species named for assay [3] is Sus scrofa. Put plainly: Selectivity ratio of Ki for dopamine D2 like receptor in pig striatal homogenates to Ki for dopamine D1 like receptor in pig striatal homogenates. The format is tissue-based. A digest of the protocol:
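Porcine striatal homogenate in 50 mM HEPES, 4 mM MgCl2, pH 7.4. […] D2-like sites labelled with 0.2–0.4 nM [3H]N-methylspiperone plus 50 nM ketanserin to block 5-HT2A. Nonspecific binding with 5 µM (+)-butaclamol. 30 min at 37 °C, filtration, scintillation counting. Ki by Cheng-Prusoff from IC50. At least three experiments.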

Assay [4] addresses D(1A) dopamine receptor (Homo sapiens, UniProt P21728). Put plainly: Displacement of [3H]-SCH-23390 from human dopamine D1 receptor expressed in HEK293 cells after 30 mins by scintillation counting. The format is cell-based.
Assay [5] concerns the target T1, D(3) dopamine receptor (Homo sapiens, UniProt P35462). Briefly: Displacement of [3H]-N-methylspiperone from human dopamine D3 receptor expressed in HEK293 cells after 30 mins by scintillation counting. The format is cell-based.
In assay [6] the target is D(2) dopamine receptor (Homo sapiens, UniProt P14416). Put plainly: Displacement of [3H]-N-methylspiperone from human dopamine D2long receptor expressed in HEK293 cells after 30 mins by scintillation counting. The format is cell-based.
Chain of D(2) dopamine receptor (P14416 whole entry): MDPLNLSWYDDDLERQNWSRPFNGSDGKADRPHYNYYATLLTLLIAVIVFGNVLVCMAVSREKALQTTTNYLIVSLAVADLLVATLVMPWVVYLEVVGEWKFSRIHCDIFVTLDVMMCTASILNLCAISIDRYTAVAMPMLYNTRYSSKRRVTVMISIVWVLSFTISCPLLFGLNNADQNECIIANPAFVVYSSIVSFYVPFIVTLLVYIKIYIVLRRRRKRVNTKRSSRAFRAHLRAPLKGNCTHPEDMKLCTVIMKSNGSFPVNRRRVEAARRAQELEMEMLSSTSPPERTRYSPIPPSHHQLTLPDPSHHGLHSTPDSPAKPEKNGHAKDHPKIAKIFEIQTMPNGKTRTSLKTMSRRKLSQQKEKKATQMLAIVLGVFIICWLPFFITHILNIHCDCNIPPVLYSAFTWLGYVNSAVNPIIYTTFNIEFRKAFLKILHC
The species entered for assay [7] is Homo sapiens. Put plainly: Selectivity ratio of Ki for human dopamine D3 receptor to Ki for human dopamine D2long receptor. An outline of the steps: (§1)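 Membranes from HEK293 cells transiently expressing human receptors: D1 at ~2840 fmol/mg, D2Long at ~2500 fmol/mg, D3 at ~1980 fmol/mg. Buffer 50 mM Tris, 4 mM MgCl2, pH 7.4. […] 5 µM (+)-butaclamol for nonspecific binding. 30 min at 37 °C, filtration, scintillation.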

Assay [8] is filed under the species Homo sapiens. Briefly: Selectivity ratio of Ki for human dopamine D3 receptor to Ki for human dopamine D1 receptor. An outline of the steps: as §1
The target in assay [9] is T1, D(3) dopamine receptor. Put plainly: Agonist activity at dopamine D3 receptor in human U2OS-D3 cells assessed as EA-tagged beta-arrestin translocation after 1.5 hrs by luminescence based beta-galactosidase assay relative to dopamine. The format is functional, cell-based.

Chain of D(1A) dopamine receptor (P21728 whole entry): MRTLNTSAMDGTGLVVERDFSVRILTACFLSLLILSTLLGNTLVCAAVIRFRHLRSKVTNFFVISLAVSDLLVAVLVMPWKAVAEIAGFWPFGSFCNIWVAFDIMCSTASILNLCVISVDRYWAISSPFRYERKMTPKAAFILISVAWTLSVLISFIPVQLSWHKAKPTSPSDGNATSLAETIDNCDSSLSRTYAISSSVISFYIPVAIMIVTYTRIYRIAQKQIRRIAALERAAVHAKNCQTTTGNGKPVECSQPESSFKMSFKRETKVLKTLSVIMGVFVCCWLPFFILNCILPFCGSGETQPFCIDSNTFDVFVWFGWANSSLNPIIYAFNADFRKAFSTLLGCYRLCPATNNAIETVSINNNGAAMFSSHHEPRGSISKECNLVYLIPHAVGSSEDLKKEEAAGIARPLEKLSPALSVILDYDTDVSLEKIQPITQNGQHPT
T1 sequence (P35462 whole entry): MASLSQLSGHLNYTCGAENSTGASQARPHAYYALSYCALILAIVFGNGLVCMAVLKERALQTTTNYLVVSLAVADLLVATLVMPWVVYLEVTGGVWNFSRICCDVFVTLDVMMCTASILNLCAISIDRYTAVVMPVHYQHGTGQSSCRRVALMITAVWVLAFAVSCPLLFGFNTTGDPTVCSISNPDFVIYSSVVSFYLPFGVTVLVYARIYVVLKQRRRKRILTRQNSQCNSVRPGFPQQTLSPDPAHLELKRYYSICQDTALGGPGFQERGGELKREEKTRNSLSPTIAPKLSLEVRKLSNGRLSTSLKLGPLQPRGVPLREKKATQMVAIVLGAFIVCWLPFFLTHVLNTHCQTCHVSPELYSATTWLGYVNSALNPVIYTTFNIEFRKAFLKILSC

A word on the Ki: it is the dissociation constant of the complex between target and ligand, obtained from inhibition or displacement. Low values mean a stronger hold on the target, high ones a looser hold on the target. `Oc1cc2c(cc1O)[C@H]1c3ccccc3CN[C@@H]1CC2` (relative stereo) [DIHYDREXIDINE]: in assay [1], the affinity, expressed as Ki, was 200 nM.

In the case of `Oc1cc2c(cc1O)[C@H]1C[C@@H](c3ccccc3)CN[C@@H]1CC2` (racemic), the Ki stood at 930 nM in assay [2] and 30 nM in [1]. Further, the Ratio Ki in assay [3] is 31.

As to `CN1CCc2cc(Cl)c(O)cc2[C@@H](c2ccccc2)C1.O=C(O)/C(O)=C(/O)C(=O)O`, in assay [2], the Ki amounted to 0.31 nM.

With `Oc1cccc([C@H]2CN[C@@H]3CCc4cc(O)c(O)cc4[C@H]3C2)c1` (racemic), the Ki is 580 nM in assay [2] and 29 nM in assay [1]. The Ratio Ki in [3] worked out at 20.

In the case of `Oc1ccc2c(c1O)C[C@@H](c1ccccc1)[C@@H]1CCNC[C@@H]21`, the Ki in [4] is 47 nM; in assay [5], 210 nM; in [2], 8.2 nM; in assay [1], 180 nM.

As for `Cc1ccc([C@H]2CN[C@@H]3CCc4cc(O)c(O)cc4[C@H]3C2)cc1` (racemic), the Ki in assay [2] came out at 810 nM; in assay [1], 56 nM. In assay [3], the Ratio Ki came out at 14.

As to `Oc1ccc([C@H]2CN[C@@H]3CCc4cc(O)c(O)cc4[C@H]3C2)cc1` (racemic), the Ki in [4] worked out at 550 nM; in [6], 490 nM; in [5], 50 nM; in [2], 490 nM; in assay [1] it was 14 nM. Further, the Ratio Ki was 34 in assay [3] and 10 in assay [7].

For orientation: Emax means the greatest response seen or fitted, relative to the assay's reference. Consider `CCCN1C[C@H](c2ccc(O)cc2)C[C@@H]2c3cc(O)c(O)cc3CC[C@H]21` (relative stereo), for which the Ki in assay [4] amounted to 921 nM; in assay [2] it was 630 nM; in assay [1], 10 nM. Further, the Ratio Ki was found to be 840 in assay [8], 61 in assay [3] and 145 in assay [7]. Further, in [9], the Emax turned out to be 103%.

For the compound `Oc1cc2c(cc1O)[C@H]1C[C@@H](c3ccc(C(F)(F)F)cc3)CN[C@@H]1CC2` (racemic), the Ki in assay [2] amounted to 2370 nM; in assay [1] it was 150 nM. Also, in [3], the Ratio Ki stood at 16.

Values taken from ChEMBL document CHEMBL2157876, “Identification of a 2-phenyl-substituted octahydrobenzo[f]quinoline as a dopamine D₃ receptor-selective full agonist ligand” (Bioorg Med Chem, 2012).
